Experimental findings from ChEMBL document CHEMBL1141449, “Diterpenes, sesquiterpenes, and a C15-acetogenin from the marine red alga Laurencia mariannensis” (2007) are described below.

The source made the active and inactive calls. The rule behind the calls is not given here.

One assay relates to Escherichia coli. Description: Antibacterial activity against Escherichia coli by standard agar diffusion test. It is filed as functional. In short, it runs like this: (§1)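 Agar diffusion assay following a cited standard method. Read-out is the diameter of the growth-inhibition zone, in mm.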
Another assay has as its system Candida albicans. The experiment in a line: Antifungal activity against Candida albicans by standard agar diffusion test. It is filed as functional, organism-based. In short, it runs like this:
as §1
(In general: A growth-free zone around the sample is the usual read-out of agar diffusion tests.)

The subject of another assay is Aspergillus niger. The experiment in a line: Antifungal activity against Aspergillus niger by standard agar diffusion test. In kind it is functional, organism-based. In short, it runs like this: as §1
For the next assay, the system named is Staphylococcus aureus. Description: Antibacterial activity against Staphylococcus aureus by standard agar diffusion test. It is filed as functional. In short, it runs like this: as §1

On to `CC/C(Br)=C/C=C\C1=C(Br)[C@H]2O[C@H](C=C=CBr)C[C@H]2O1` [LAURENMARIALLENE], for which, in the assay with Escherichia coli, the “inhibition zone (IZ)” value stood at 7 mm. Further, the outcome with Candida albicans and in the assay with Aspergillus niger was inactive.

On to `C=C1CC[C@H](Br)C(C)(C)[C@@]12CCC(C)=C(Cl)C2`, for which the outcome with Candida albicans and with Aspergillus niger was inactive.

As to `C=C1CC[C@H](Br)C(C)(C)[C@]12CC[C@@]1(C)[C@H](C2)[C@](C)(O)[C@H](O)C[C@@H]1Br`, the “inhibition zone (IZ)” value in the assay on Staphylococcus aureus and in the assay with Escherichia coli was 6.5 mm each time. Also, the result in the assay on Candida albicans and in the assay on Aspergillus niger was inactive.

As for `C=C[C@]1(C)CC[C@H]2C(C)=CC[C@@H](C)[C@]2(C)O1`, the outcome in the assay with Candida albicans and with Aspergillus niger was inactive.
